Data: ChEMBL document CHEMBL1667769, “Sodium [2'-[(cyclopropanecarbonyl-ethyl-amino)-methyl]-4'-(6-ethoxy-pyridin-3-yl)-6-methoxy-biphenyl-3-yl]-acetate (AM432): a potent, selective prostaglandin D2 receptor antagonist” (Bioorg Med Chem Lett, 2011)
Activity calls are given as the source filed them. The calls are words filed in the database; no cut-off is given here.

How the values were obtained:
[1] = molecular target: T1, Prostaglandin D2 receptor 2 (Homo sapiens, UniProt Q9Y5Y4); assay: Displacement of [3H]PGD2 from human CRTh2 receptor expressed in 293 cells by liquid scintillation counting in presence of 0.2 % HSA; format: cell-based, HEK293
T1 sequence (Q9Y5Y4 whole entry): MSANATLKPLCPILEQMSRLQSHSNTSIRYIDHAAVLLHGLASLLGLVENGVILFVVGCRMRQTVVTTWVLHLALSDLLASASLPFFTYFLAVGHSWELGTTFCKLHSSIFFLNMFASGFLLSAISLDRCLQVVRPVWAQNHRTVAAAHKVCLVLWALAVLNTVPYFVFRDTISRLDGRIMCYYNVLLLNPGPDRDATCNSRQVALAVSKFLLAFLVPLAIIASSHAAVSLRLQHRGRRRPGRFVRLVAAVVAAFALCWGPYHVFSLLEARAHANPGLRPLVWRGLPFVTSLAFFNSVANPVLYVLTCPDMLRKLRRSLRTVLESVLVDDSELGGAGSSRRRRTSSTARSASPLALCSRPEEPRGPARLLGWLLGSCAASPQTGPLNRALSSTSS
Outline: (§1)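 Membranes from 293 cells stably expressing human DP₂ incubated with [³H]-PGD₂ and increasing compound concentrations. Membranes harvested and washed; bound [³H]-PGD₂ counted. IC₅₀ taken as concentration giving 50% inhibition of binding. Run without and with 0.2% human serum albumin. Values averaged from three experiments (five for the lead).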

[2] = molecular target: T1, Prostaglandin D2 receptor 2; assay: Displacement of [3H]PGD2 from human CRTh2 receptor expressed in 293 cells by liquid scintillation counting; format: cell-based, HEK293; outline: as §1
Prostacyclin receptor = Prostacyclin receptor (Homo sapiens, UniProt P43119); assay: Displacement of [3H]iloprost from IP receptor in human 293 cell membrane; format: cell membranes
Prostacyclin receptor, sequence (P43119 whole entry): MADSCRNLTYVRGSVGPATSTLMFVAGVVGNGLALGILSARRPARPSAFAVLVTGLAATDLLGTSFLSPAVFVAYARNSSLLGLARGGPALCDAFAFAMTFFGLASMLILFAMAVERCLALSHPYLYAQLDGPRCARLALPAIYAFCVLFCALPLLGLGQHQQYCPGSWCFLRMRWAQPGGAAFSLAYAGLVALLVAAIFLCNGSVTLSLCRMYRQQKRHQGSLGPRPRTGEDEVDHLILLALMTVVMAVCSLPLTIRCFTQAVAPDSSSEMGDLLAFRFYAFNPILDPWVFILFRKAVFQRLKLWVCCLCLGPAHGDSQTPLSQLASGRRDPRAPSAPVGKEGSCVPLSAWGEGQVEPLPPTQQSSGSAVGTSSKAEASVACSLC
Outline: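 Human IP binding using hIP/293 membranes and ³H-iloprost.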

Mus musculus [3] = assay: Antiinflammatory activity against cigarette smoke-induced lung inflammation in BALB/c mouse assessed as reduction in bronchoalveolar lavage fluid macrophages at 10 mg/kg, po for 2 days; format: functional, organism-based; set-up: dose 10 mg/kg
Outline: (§2)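 Mice exposed to cigarette smoke. Oral dosing at 10 or 50 mg/kg, or 0.5% methylcellulose vehicle, on days −1 through 2. On day 3, euthanized by isoflurane inhalation, then bronchoalveolar lavage with differential counts of neutrophils, lymphocytes and macrophages.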

Thromboxane A2 receptor = molecular target: T2, Thromboxane A2 receptor (Homo sapiens, UniProt P21731); assay: Displacement of [3H]SQ-29548 from TP receptor in human platelet membrane; format: cell membranes
T2 sequence (P21731 whole entry): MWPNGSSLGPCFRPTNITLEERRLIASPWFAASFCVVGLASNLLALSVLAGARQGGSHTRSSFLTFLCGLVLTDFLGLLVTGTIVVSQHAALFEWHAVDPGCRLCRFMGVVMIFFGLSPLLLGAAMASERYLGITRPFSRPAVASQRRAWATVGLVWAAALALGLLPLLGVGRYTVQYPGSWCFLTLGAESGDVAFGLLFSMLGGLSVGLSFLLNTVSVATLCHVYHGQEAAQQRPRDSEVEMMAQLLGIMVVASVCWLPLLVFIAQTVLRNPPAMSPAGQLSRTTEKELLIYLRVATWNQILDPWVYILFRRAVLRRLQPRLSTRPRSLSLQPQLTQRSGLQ
Outline: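 Human TP binding using human platelet membranes and ³H-SQ-29548.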

[4] = Cmax in dog at 2.5 mg/kg, po or 2 mg/kg, iv; details: in vivo
Mus musculus [5] = assay: Antiinflammatory activity against cigarette smoke-induced lung inflammation in BALB/c mouse assessed as reduction in bronchoalveolar lavage fluid neutrophils at 10 mg/kg, po for 2 days; format: functional, organism-based; set-up: dose 10 mg/kg; outline: as §2
[6] = molecular target: Peroxisome proliferator-activated receptor gamma (Homo sapiens, UniProt P37231); assay: Inhibition of PPAR gamma
Peroxisome proliferator-activated receptor gamma, sequence (P37231 whole entry, looked up): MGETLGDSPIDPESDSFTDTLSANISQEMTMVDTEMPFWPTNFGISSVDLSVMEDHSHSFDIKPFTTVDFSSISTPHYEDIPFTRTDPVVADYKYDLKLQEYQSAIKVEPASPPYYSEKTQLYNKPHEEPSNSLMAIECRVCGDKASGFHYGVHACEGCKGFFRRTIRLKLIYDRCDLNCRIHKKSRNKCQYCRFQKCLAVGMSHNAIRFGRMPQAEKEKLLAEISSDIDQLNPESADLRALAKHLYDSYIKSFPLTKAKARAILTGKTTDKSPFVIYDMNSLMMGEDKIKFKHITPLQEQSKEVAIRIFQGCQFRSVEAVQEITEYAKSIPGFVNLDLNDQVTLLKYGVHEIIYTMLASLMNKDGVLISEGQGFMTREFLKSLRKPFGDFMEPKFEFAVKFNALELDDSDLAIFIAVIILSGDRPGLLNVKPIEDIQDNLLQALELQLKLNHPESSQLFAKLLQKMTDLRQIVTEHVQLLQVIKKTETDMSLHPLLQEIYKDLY

Mus musculus [7] = assay: Antiinflammatory activity against cigarette smoke-induced lung inflammation in BALB/c mouse assessed as reduction in bronchoalveolar lavage fluid lymphocytes at 50 mg/kg, po for 2 days; format: functional, organism-based; set-up: dose 50 mg/kg; outline: as §2
Cytochrome P450 2C19 = Cytochrome P450 2C19 (Homo sapiens, UniProt P33261); assay: Inhibition of human CYP2C19; format: ADME
Cytochrome P450 2C19, sequence (P33261 whole entry): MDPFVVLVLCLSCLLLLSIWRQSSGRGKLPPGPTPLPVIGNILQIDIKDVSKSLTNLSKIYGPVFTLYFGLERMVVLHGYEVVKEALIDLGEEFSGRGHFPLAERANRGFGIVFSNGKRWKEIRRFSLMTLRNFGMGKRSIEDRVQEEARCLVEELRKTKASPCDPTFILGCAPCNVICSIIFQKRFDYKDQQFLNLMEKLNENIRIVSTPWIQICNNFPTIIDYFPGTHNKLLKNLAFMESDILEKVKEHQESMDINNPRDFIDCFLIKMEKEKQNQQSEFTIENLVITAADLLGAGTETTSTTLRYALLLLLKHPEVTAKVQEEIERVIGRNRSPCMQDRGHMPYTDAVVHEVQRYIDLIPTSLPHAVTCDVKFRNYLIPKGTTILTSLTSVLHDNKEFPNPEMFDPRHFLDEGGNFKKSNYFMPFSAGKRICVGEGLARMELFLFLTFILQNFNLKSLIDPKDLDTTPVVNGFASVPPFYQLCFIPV

Cytochrome P450 2D6 = Cytochrome P450 2D6 (Homo sapiens, UniProt P10635); assay: Inhibition of human CYP2D6; format: ADME
Cytochrome P450 2D6, sequence (P10635 whole entry): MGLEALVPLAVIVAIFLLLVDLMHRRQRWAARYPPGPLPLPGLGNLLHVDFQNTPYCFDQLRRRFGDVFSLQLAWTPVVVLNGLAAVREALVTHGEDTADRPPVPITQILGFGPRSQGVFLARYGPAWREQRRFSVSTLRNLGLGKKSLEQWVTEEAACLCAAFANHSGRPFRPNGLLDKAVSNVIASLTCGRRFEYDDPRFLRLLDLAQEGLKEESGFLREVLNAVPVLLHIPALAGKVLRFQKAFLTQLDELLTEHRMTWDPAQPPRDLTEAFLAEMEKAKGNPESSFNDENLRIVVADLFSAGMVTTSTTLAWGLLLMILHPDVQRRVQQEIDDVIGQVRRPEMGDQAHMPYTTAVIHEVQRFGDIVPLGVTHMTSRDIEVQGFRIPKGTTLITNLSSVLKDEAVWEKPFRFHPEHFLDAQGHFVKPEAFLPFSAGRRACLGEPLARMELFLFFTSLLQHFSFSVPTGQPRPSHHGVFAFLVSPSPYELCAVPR

Mus musculus [8] = assay: Antiinflammatory activity against cigarette smoke-induced lung inflammation in BALB/c mouse assessed as reduction in bronchoalveolar lavage fluid neutrophils at 50 mg/kg, po for 2 days; format: functional, organism-based; set-up: dose 50 mg/kg; outline: as §2
[9] = molecular target: T3, Prostaglandin G/H synthase 2 (Homo sapiens, UniProt P35354); assay: Inhibition of COX-2
T3 sequence (P35354 whole entry): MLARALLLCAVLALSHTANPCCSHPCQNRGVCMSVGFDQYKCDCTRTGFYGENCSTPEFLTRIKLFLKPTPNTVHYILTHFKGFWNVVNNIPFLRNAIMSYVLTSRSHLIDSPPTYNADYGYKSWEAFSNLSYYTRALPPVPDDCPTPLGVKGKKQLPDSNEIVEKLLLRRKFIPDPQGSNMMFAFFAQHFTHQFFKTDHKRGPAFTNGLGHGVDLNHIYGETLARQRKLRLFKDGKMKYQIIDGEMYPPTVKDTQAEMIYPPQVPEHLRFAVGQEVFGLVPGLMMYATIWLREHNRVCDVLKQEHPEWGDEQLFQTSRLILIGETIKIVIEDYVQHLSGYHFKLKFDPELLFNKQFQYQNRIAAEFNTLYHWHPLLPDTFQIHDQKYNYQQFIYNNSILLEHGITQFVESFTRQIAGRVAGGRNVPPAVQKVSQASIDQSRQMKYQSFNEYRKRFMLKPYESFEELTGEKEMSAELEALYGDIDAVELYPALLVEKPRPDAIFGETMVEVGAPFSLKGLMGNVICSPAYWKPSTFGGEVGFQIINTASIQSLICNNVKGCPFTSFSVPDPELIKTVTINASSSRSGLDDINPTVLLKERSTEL

Mus musculus [10] = assay: Antiallergic activity in BALB/c mouse assessed as reduction in ovalbumin-induced increase in nasal sneezes at 10 mg/kg, po administered 21 to 25 days after ovalbumin challenge followed by intranasal ovalbumin challenge measured for 8 mins of post dose; format: functional, organism-based; set-up: dose 10 mg/kg
[11] = molecular target: T4, Prostaglandin D2 receptor (Homo sapiens, UniProt Q13258); assay: Displacement of [3H]PGD2 from DP1 in human platelet membrane; format: cell membranes
T4 sequence (Q13258 whole entry): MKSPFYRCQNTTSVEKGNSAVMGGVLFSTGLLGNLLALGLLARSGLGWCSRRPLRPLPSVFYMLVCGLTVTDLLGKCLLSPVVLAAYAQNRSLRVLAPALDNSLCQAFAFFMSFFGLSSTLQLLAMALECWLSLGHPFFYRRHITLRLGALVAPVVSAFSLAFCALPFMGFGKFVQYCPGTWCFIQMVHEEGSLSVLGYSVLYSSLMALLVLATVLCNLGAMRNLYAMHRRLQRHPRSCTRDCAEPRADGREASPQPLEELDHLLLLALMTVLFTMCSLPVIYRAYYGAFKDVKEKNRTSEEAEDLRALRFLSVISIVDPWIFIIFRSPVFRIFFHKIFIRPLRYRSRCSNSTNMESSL
Outline: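 Human DP₁ binding using ³H-PGD₂ and human platelet membranes.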

Cytochrome P450 1A2 = molecular target: T5, Cytochrome P450 1A2 (Homo sapiens, UniProt P05177); assay: Inhibition of human CYP1A2; format: ADME
T5 sequence (P05177 whole entry): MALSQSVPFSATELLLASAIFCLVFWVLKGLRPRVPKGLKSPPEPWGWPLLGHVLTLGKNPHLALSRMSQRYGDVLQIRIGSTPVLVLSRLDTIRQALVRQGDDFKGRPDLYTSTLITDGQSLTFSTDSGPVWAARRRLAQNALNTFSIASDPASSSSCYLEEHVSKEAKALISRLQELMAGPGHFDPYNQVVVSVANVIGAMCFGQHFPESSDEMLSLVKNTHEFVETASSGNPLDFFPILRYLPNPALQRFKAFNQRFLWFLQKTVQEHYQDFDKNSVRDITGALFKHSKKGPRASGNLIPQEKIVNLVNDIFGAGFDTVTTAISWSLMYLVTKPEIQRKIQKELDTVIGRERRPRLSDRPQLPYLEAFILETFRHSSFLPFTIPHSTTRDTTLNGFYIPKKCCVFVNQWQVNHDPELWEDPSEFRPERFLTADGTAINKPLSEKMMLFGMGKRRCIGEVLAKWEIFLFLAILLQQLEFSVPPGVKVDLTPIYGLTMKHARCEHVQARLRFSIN

Canis familiaris = assay: AUC in dog at 2.5 mg/kg, po or 2 mg/kg, iv; details: in vivo
Mus musculus [12] = assay: Antiallergic activity in BALB/c mouse assessed as reduction in ovalbumin-induced increase in nasal rubs at 10 mg/kg, po administered 21 to 25 days after ovalbumin challenge followed by intranasal ovalbumin challenge measured for 8 mins of post dose; format: functional, organism-based; set-up: dose 10 mg/kg
[13] = Clearance in dog at 2.5 mg/kg, po or 2 mg/kg, iv; details: in vivo
[14] = molecular target: Peroxisome proliferator-activated receptor delta (Homo sapiens, UniProt Q03181); assay: Inhibition of PPAR beta
Peroxisome proliferator-activated receptor delta, sequence (Q03181 whole entry, looked up): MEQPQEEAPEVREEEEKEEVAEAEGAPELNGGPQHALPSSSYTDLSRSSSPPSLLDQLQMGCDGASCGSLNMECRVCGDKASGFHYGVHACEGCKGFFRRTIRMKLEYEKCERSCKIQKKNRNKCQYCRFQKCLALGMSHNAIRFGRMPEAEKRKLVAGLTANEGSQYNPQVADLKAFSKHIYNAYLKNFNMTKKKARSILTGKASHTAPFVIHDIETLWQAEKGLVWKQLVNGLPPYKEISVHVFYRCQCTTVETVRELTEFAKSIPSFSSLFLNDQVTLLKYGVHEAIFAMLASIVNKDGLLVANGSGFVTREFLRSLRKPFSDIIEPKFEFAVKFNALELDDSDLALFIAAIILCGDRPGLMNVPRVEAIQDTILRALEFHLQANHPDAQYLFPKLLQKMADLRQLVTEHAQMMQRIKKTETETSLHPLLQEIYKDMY

Cytochrome P450 3A4 = Cytochrome P450 3A4 (Homo sapiens, UniProt P08684); assay: Inhibition of human CYP3A4; format: ADME
Cytochrome P450 3A4, sequence (P08684 whole entry): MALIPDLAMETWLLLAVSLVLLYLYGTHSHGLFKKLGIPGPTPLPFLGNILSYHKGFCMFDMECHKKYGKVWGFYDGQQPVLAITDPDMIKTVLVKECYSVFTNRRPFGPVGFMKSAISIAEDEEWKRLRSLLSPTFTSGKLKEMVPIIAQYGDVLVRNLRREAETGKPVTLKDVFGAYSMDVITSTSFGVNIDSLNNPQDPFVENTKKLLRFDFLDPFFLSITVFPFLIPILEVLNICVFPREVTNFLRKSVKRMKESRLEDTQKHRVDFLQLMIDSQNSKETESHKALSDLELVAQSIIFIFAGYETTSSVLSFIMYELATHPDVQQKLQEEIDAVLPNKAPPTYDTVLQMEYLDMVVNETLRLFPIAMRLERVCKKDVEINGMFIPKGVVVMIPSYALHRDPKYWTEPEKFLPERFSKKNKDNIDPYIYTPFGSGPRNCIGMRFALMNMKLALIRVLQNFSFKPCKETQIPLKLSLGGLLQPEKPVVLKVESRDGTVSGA

hERG (KCNH2) = hERG (KCNH2) (Homo sapiens, UniProt Q12809); assay: Inhibition of human ERG at 10 uM by patch-clamp analysis
hERG (KCNH2), sequence (Q12809 whole entry): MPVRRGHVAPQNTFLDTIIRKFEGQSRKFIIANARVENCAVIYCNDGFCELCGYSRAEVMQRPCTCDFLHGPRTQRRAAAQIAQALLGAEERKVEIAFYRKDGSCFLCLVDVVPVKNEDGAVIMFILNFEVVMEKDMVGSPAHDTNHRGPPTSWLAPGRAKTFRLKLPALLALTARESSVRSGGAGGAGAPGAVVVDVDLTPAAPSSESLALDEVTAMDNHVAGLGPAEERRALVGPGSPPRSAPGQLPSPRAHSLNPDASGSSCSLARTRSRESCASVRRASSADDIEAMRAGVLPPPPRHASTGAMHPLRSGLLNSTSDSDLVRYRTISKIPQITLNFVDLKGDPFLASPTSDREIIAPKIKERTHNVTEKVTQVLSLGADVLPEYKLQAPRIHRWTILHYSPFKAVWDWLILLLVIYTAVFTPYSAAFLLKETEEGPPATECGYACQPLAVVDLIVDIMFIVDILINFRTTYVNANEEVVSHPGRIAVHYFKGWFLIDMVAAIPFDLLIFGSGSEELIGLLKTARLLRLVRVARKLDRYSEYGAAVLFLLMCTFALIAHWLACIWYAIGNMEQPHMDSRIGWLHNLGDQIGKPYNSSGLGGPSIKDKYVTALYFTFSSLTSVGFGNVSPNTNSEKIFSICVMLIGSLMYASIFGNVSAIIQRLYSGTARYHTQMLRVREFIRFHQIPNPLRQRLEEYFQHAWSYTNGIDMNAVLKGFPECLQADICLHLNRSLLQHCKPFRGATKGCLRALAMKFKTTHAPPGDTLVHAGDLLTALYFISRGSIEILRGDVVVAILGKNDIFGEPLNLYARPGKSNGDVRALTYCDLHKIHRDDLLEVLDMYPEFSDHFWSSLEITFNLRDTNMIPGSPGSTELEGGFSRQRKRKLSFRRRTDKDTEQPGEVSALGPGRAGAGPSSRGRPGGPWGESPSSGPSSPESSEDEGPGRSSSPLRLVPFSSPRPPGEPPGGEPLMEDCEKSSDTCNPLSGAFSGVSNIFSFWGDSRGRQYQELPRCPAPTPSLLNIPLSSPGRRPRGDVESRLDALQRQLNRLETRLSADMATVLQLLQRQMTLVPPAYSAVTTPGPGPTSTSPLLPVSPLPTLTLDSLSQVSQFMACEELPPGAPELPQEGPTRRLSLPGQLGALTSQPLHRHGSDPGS

Mus musculus [15] = assay: Antiinflammatory activity against cigarette smoke-induced lung inflammation in BALB/c mouse assessed as reduction in bronchoalveolar lavage fluid lymphocytes at 10 mg/kg, po for 2 days; format: functional, organism-based; set-up: dose 10 mg/kg; outline: as §2
Cytochrome P450 2C9 = Cytochrome P450 2C9 (Homo sapiens, UniProt P11712); assay: Inhibition of human CYP2C9; format: ADME
Cytochrome P450 2C9, sequence (P11712 whole entry): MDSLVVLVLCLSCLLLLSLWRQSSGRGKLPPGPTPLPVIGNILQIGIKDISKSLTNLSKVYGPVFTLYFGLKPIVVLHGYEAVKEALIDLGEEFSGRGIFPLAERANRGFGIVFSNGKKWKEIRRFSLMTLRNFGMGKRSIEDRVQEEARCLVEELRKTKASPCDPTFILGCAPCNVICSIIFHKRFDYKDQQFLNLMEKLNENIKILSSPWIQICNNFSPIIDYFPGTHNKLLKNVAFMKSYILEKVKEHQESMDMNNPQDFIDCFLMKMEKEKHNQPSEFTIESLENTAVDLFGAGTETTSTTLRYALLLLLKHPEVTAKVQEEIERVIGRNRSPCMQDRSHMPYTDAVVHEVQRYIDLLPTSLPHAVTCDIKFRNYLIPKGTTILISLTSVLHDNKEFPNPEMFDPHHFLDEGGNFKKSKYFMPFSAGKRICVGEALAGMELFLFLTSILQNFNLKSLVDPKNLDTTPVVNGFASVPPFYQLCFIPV

[16] = molecular target: T6, Peroxisome proliferator-activated receptor alpha (Homo sapiens, UniProt Q07869); assay: Inhibition of PPAR alpha
T6 sequence (Q07869 whole entry): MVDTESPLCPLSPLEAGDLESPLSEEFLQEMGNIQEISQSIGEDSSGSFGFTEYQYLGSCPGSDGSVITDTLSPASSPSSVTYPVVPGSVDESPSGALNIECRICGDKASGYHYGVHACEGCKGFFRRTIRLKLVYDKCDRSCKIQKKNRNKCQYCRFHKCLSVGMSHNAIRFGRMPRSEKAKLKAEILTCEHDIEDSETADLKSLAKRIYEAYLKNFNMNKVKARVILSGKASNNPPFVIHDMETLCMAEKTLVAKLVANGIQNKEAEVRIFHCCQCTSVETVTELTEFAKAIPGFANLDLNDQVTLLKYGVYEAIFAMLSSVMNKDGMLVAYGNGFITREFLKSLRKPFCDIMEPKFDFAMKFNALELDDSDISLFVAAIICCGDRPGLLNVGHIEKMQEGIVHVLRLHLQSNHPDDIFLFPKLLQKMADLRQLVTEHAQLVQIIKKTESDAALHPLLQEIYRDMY

[17] = Half life in dog at 2.5 mg/kg, po or 2 mg/kg, iv; details: in vivo
[18] = molecular target: Prostaglandin G/H synthase 1 (Homo sapiens, UniProt P23219); assay: Inhibition of COX-1
Mus musculus [19] = assay: Antiinflammatory activity against cigarette smoke-induced lung inflammation in BALB/c mouse assessed as reduction in bronchoalveolar lavage fluid macrophages at 50 mg/kg, po for 2 days; format: functional, organism-based; set-up: dose 50 mg/kg; outline: as §2

CCN(Cc1cc(-c2ncc(OC)cn2)ccc1-c1cc(CC(=O)O)ccc1OC)C(=O)C1CC1
IC50 [1]: 107 nM
IC50 [2]: 27 nM

CCN(Cc1cc(NC(C)=O)ccc1-c1cc(CC(=O)O)ccc1OC)C(=O)OCc1ccccc1
IC50 [1]: 60 nM
IC50 [2]: 7 nM

CCOc1ccc(-c2ccc(-c3cc(CC(=O)[O-])ccc3OC)c(CN(CC)C(=O)C3CC3)c2)cn1.[Na+]
IC50 (Prostacyclin receptor): > 100000 nM
Activity (Mus musculus [3]): inactive
IC50 (Thromboxane A2 receptor): > 100000 nM
Cmax [4]: 30 µM
Activity (Mus musculus [5]): Active
IC50 [6]: > 250000 nM
Activity (Mus musculus [7]): Active
IC50 (Cytochrome P450 2C19): > 50000 nM
IC50 (Cytochrome P450 2D6): > 50000 nM
Activity (Mus musculus [8]): Active
IC50 [1]: 31 nM
IC50 [9]: > 100000 nM
Activity (Mus musculus [10]): Active
IC50 [11]: 26700 nM
IC50 (Cytochrome P450 1A2): > 50000 nM
AUC (Canis familiaris): 87 µg/mL
Activity (Mus musculus [12]): Active
clearance [13]: 0.5 mL/min/kg
IC50 [14]: > 250000 nM
IC50 (Cytochrome P450 3A4): > 50000 nM
inhibition at 10 µM (hERG (KCNH2)): 11%
Activity (Mus musculus [15]): inactive
IC50 (Cytochrome P450 2C9): > 50000 nM
IC50 [16]: > 250000 nM
half-life [17]: 6 h
IC50 [18]: > 100000 nM
Activity (Mus musculus [19]): Active
IC50 [2]: 6 nM

CCN(Cc1cc(NS(=O)(=O)c2ccc(Cl)cc2)ccc1-c1cc(CC(=O)O)ccc1OC)C(=O)OCc1ccccc1
IC50 [1]: 90 nM
IC50 [2]: 3 nM

CCN(Cc1cc(-c2cnc3ccccc3c2)ccc1-c1cc(CC(=O)O)ccc1OC)C(=O)C1CC1
IC50 [1]: 52 nM
IC50 [2]: 7 nM

CCN(Cc1cc(C(=O)O)ccc1-c1cc(CC(=O)O)ccc1OC)C(=O)OCc1ccccc1
IC50 [1]: 254 nM
IC50 [2]: 8 nM
